An excerpt weighted towards active compounds, which were near 2.6% of everything screened.
STEP inh: STEP (human) phosphatase inhibition. P54829. recombinant STEP, OMFP fluorogenic substrate, fluorescence. inhibition, % at 20 µM. actives 0.25% (n = 360,000);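 active = inhibition at 20 µM, scaled per plate between control wells, above about 37%, limit read from the data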;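 note: 0% = DMSO with enzyme and substrate and 100% = substrate only without enzyme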
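Assay system: isolated STEP enzyme. Buffer or medium: pH 6.0 Bis-Tris with DTT and Tween 20. Also added: fluorogenic phosphatase substrate OMFP at 25 µM final. Dosing: 20 µM, 1% DMSO. Timing: 20 min reaction, room temperature, in the dark. Measured by: fluorescence intensity, excitation 480 nm, emission 540 nm. Evaluation: normalized % inhibition.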
NadD inh: blocks S. aureus nicotinate mononucleotide adenylyltransferase. inhibition, % at 20 µM. purified NadD enzyme, colorimetric absorbance read-out. actives 0.78% (n = 360,000); in the data active = inhibition above about 26%
LMPTP block: blocks human LMPTP phosphatase | actives 0.22% (n = 360,000) | recombinant LMPTP-A, OMFP fluorogenic substrate, fluorescence intensity | inhibition, % at 20 µM;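 active = compounds that cut the enzyme signal by at least half of the control window in the single-dose screen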;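 note: plate controls were DMSO wells with enzyme plus substrate for no effect and substrate without enzyme for full effect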
Target sequence (P24666 whole entry, looked up): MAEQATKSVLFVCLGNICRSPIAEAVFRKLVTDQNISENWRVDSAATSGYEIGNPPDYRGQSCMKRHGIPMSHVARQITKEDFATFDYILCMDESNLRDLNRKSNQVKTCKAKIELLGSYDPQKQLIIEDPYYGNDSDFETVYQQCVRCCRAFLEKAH
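Test system: LMPTP-A, protein tyrosine phosphatase of low molecular weight; Input: 0.625 nM enzyme; Incubation: 50 min dark incubation at room temperature; Signal: endpoint fluorescence intensity from OMFP dephosphorylation; Read-out basis: % inhibition versus control wells.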
rCAG RNA binder: r(CAG) repeat RNA binding. TO-PRO-1 dye displacement fluorescence. inhibition, % at 3 µM. actives 1.3% (n = 370,000). AID 651821;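 active = inhibition above the plate cutoff, the mean of all test compounds on that plate plus 3 SD, cut at about 35% in these data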;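 note: 0% = DMSO alone and 100% = 100 µM mitoxantrone as full dye displacement; higher means more dye released from RNA so lower well fluorescence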
Scp1 inh: Scp-1 (human) phosphatase inhibition; actives 0.88% (n = 340,000); inhibition, % at 20 µM; Q9GZU7; Recombinant Scp1, phosphopeptide, malachite green phosphate absorbance;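 active = inhibition above about 50% at 20 µM, limit read from the data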;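 note: plate controls were DMSO wells with enzyme for no effect and wells lacking enzyme for full effect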
Target sequence (Q9GZU7 76-261 limits assumed): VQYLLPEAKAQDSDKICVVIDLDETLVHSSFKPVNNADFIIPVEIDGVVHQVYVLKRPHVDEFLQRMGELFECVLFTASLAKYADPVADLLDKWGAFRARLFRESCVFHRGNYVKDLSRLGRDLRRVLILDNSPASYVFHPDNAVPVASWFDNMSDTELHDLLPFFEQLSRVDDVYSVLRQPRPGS
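Test system: SCP-1 phosphatase catalytic domain, residues 76-261 | Compound dosing: One concentration, 20 µM, with 1.0% DMSO | Schedule: 45 min room-temperature reaction, 5 min colour, 30 min stabiliser | Detection: Absorbance at 630 nm | Read-out basis: % inhibition of SCP-1 phosphate liberation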
Scp-1 conf: Scp-1 (human) inhibition, single-dose confirmed. shares compounds with Scp1 inh. recombinant SCP-1 catalytic domain, phosphate release, malachite green absorbance. inhibition, % at 20 µM. actives 61% (n = 2,500). AID 540281;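 note: plate controls were DMSO with enzyme for no effect and buffer wells lacking enzyme for full effect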
MG interference: colorimetric interference in Scp-1 counter-screen; shares compounds with Scp1 inh; Colorimetric interference counterscreen, malachite green absorbance 630 nm; apparent inhibition (interference), % at 20 µM; 2,500 tested, under 10 active; AID 540313;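 note: compounds added after enzyme reaction finished so only phosphate colour detection is probed; plate controls were DMSO wells with completed Scp-1 reaction for no effect and substrate wells lacking enzyme for full effect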
Scp-1 Tm shift: validation of human Scp-1 inhibitors by thermal shift binding | shares compounds with Scp1 inh | Recombinant SCP1, Sypro Orange thermal shift Tm | thermal shift relative to vanadate control, % at 40 µM | actives 25% (n = 1,500) | AID 540329;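 active = substances whose mean melting-temperature shift, as a percentage of the reference inhibitor's shift, reaches about 5.3%, limit read from the data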;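 note: 0% = Tm of DMSO wells and 100% = Tm with sodium orthovanadate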
Active calls of the source: *; x = not tested or not shown.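 Rule for the calls, unless noted: active = inhibition of at least 30% at 20 µM; inactive = the rest.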

SMILES	STEP inh	NadD inh	LMPTP block	rCAG RNA binder	Scp1 inh	Scp-1 conf	MG interference	others
CCOC(=O)c1cc(CC)sc1NC(=O)c1cc(OCC)c(OCC)c(OCC)c1	4	-6	2	-1	-8	x	x
COc1cc(O)c(C(C)=O)c(CC(=O)O)c1	1	-1	1	11	64*	49*	-12	Scp-1 Tm shift=9.4*
CC(=O)NS(=O)(=O)c1ccc(NC(=O)/C=C/c2ccco2)cc1	-1	-4	0	6	0	x	x
O=C(COC(=O)c1ccc(S(=O)(=O)NCc2ccco2)cc1)Nc1ccc(Cl)cn1	4	5	9	8	60*	64*	-11	Scp-1 Tm shift=6.4*
Cc1ccc(OCC(=O)Nc2ccc(CN3CCOCC3)cc2)cc1	-1	0	0	-10	70*	-12	-15
O=[N+]([O-])c1ccc(NCCCO)c(S(=O)(=O)N2CCOCC2)c1	-1	0	-3	1	-12	x	x
CC(C)(C)NC(=O)CN(c1cccc([N+](=O)[O-])c1)S(=O)(=O)c1ccccc1	1	-3	0	-2	-4	x	x
O=c1c(OC2OC(CO)C(O)C(O)C2O)c(-c2ccc(O)c(O)c2)oc2cc(O)cc(O)c12 (stereo not drawn)	-1	-1	0	3	-15	2	-2
CC(=O)Nc1ccc(/C(C)=N/NC(=O)c2ccc(COc3ccccc3Cl)o2)cc1	24	16	3	5	104*	65*	-7	Scp-1 Tm shift=-26
C=CS(=O)(=O)N(Cc1ccc(C)cc1)[C@@H](CO)C(=O)OC	x	x	x	3	x	x	x
Cc1ccc(NC(=O)COC(=O)C2CCC(=O)N2)c(S(=O)(=O)N2CCOCC2)c1 (stereo not drawn)	-1	2	-1	0	3	-1	-5
Cc1nn(CCC(=O)NNC(=O)Nc2ccccc2)c(C)c1[N+](=O)[O-]	x	x	x	2	x	x	x
CC(C)(C)C(=O)NC(=S)Nc1ccc(S(=O)(=O)Nc2nccs2)cc1	4	3	3	27	-4	x	x
CO[C@@H]1[C@H](O)CC[C@]2(O)CN(c3ccc(F)cc3)[C@](C)([C@H](O)CC=C(C)C)[C@@H]12	x	x	x	5	x	x	x
C/C(N)=C(/C#N)C(=O)CN1C(=O)NC(Cc2c[nH]c3ccccc23)C1=O (stereo not drawn)	12	0	7	4	65*	60*	-11	Scp-1 Tm shift=2
C=CCN1C(=O)[C@@H](CC(=O)NCCCC)[C@]2(C(=O)OC)CCCCC=C12	x	x	x	1	x	x	x
CCCCC1(C)OC(=O)C(=Cc2ccc(-c3ccc(Cl)c(C(=O)O)c3)o2)C(=O)O1 (stereo not drawn)	11	0	0	2	60*	45*	-12	Scp-1 Tm shift=-28
COc1ccc(/C=N/N=C2/NC(=O)C(CC(=O)O)S2)cc1OCc1ccccc1Cl (stereo not drawn)	1	8	-1	22	81*	72*	-4	Scp-1 Tm shift=-5
O=C(N/N=C/c1ccc([N+](=O)[O-])cc1)c1cccnc1	-2	1	1	0	5	x	x
COc1ccc2cc3cc(C(=O)NCc4ccco4)oc3nc2c1	3	-2	0	16	61*	56*	-13	Scp-1 Tm shift=-13
O=C1C=C(O)c2cccc(O)c2C1=O	2	9	4	19	50*	43*	-5	Scp-1 Tm shift=12*
O=c1cc(-c2ccccc2Cl)oc2ccc([N+](=O)[O-])c(O)c12	2	8	13	1	4	x	x
Cc1ccc(CCN2CC(C(=O)NCCCN3CCOCC3)CC2=O)cc1 (stereo not drawn)	-8	-7	-3	-1	-2	-9	-11
COC(=O)[C@]12C[C@H](CC(=O)NCc3ccccc3)C(=O)N(CCc3ccc(OC)c(OC)c3)C1=C[C@H](COCc1ccccc1)O[C@@H]2C	x	x	x	6	x	x	x
C[C@H](CO)N1C[C@H](C)[C@@H](CN(C)Cc2ccc(Cl)c(Cl)c2)Oc2c(NS(=O)(=O)c3cn(C)cn3)cccc2C1=O	0	2	-2	3	59*	-7	-17
COc1cc(C(NC(=O)C(F)(F)F)C2CCCC=C2c2ccccc2)cc(OC)c1OC (stereo not drawn)	x	x	x	4	x	x	x

Screens as filed in PubChem BioAssay.
